Screening data deposited in PubChem by several laboratories.
pPAFAH inh: pPAFAH (human) enzyme inhibition; hit rate 1.5% among 330,000; Q13093; inhibition, % at 3.39 µM; recombinant pPAFAH, FP-rhodamine probe fluorescence polarization;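 active = inhibition above the mean inhibition across the screen plus 3 SD, cut at about 25% in these data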;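 note: inhibitors block binding of the rhodamine activity-based probe so polarization drops; 0% = enzyme with DMSO and 100% = wells lacking pPAFAH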
PAFAH2 FP inh: inhibitors of human PAFAH2; Q99487; recombinant PAFAH2, FP-rhodamine activity probe, fluorescence polarization; inhibition, % at 3.39 µM; hit rate 0.99% among 340,000;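 active = inhibition above the mean over all tested compounds plus 3 SD, cut at about 30% in these data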;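 note: inhibitors block probe labeling of enzyme so polarization drops; 0% = enzyme with DMSO and 100% = wells lacking PAFAH2 protein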
PAFAH1B3 FP inh: blocks human PAF acetylhydrolase 1B catalytic subunit 3; Q15102; inhibition, % at 3.39 µM; recombinant PAFAH1B3, FP-rhodamine probe, fluorescence polarization; hit rate 0.28% among 340,000;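 active = inhibition above the screen-wide average of all tested compounds plus 3 SD, cut at about 25% in these data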;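 note: 0% = enzyme with DMSO only and 100% = wells lacking PAFAH1B3 protein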
Target sequence (Q15102 whole entry, looked up): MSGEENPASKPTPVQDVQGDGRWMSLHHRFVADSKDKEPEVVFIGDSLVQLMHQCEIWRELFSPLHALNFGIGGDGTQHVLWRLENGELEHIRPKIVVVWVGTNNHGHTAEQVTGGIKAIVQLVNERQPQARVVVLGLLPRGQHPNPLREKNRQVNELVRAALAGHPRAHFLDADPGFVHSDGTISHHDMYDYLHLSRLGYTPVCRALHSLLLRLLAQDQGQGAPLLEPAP
Apaf-1 inh: blocks human Apaf-1 apoptosome activity; reconstituted apoptosome caspase-3 activity, DEVD-Rh110 fluorescence; inhibition, % at 20 µM; hit rate 0.71% among 330,000; active = inhibition of at least 40% at 20 µM;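 note: plate controls were DMSO wells for no effect and DEVD-CHO caspase inhibitor wells for full effect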
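Assay system: Apoptosome proteins | Medium: pH 7.5 Hepes buffer with CHAPS, BSA, DTT | Also added: Cytochrome c and DEVD-Rh110 substrate | Times: 30 min plus 50 min, RT | Detection: Rhodamine 110 fluorescence at Ex 480/Em 540 nm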
PAFAH1B2 FP inh: inhibitors of human PAFAH1B2; P68402; recombinant PAFAH1B2, FP-rhodamine activity probe, fluorescence polarization; inhibition, % at 3.39 µM; hit rate 1.2% among 340,000;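 active = inhibition above the mean of all tested compounds plus 3 SD, cut at about 24% in these data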;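 note: 0% = enzyme with DMSO and 100% = wells lacking PAFAH1B2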
Target sequence (P68402 whole entry, looked up): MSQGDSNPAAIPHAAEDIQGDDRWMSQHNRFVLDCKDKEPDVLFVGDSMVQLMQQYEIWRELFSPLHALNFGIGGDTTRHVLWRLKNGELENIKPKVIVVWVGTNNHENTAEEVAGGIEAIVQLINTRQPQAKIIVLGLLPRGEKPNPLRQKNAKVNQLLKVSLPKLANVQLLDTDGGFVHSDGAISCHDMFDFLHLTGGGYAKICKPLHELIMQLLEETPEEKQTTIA
Numbers without * were called inactive; · = not tested or not shown. Hits are enriched below; roughly 3.1% of the tested compounds scored in any of these assays.

SMILES	pPAFAH inh	PAFAH2 FP inh	PAFAH1B3 FP inh	Apaf-1 inh	PAFAH1B2 FP inh
CCCCCCN(C(=O)CCCCCN1C(=O)NC(c2ccc(-c3ccccc3)cc2)C(C(=O)OCc2ccccc2)=C1C)C(C(=O)NCCCC)c1ccccc1 (configuration not stated)	·	·	·	16.8	·
N/C(=N\OC(=O)c1ccc2c(c1)OCO2)c1cccnc1	6.6	3.8	3.8	-38.7	3.6
OC(c1ccccc1)C(NCCNCc1ccccc1)c1ccccc1 (configuration not stated)	·	-4.4	0.5	·	3.2
O=C1CC2(CCN(S(=O)(=O)c3ccccc3F)CC2)Oc2ccccc21	3.9	1.8	3.5	11.7	6.8
C[C@@H](C(=O)OCC(=O)c1ccc(F)c(F)c1)N1C(=O)C2CCCCC2C1=O (some centres not stated)	28.4*	19.7	3.3	9.5	3.1
O=C1NC(=O)/C(=C\c2ccccc2Oc2ccc(F)c(F)c2)S1	8.2	-4.4	-11.3	14.1	25.8*
O=[N+]([O-])c1ccc(S(=O)(=O)NNC(=S)NCCc2ccccc2)cc1	6.7	1.6	6.0	4.9	42.0*
COc1ccc(Cl)cc1NC(=O)CN1CCC(n2nnc3ccccc32)CC1	25.3*	-5.5	3.7	7.7	0.7
COc1ccc(O)cc1	4.8	-4.2	2.2	-11.3	8.0
O=C(NNC(=O)c1cc(-c2ccco2)nc2ccccc12)c1ccccc1	3.8	-2.2	9.9	3.0	5.7
O=C(CSc1ccc(F)cc1)NCCSc1ccccc1	5.6	3.7	12.0	5.2	28.3*
COC(=O)c1ccccc1NC(=O)CSc1n[nH]c(-c2ccco2)n1	0.4	2.6	2.6	8.2	0.5
CCOc1ccc(Br)cc1C1=NN(C(C)=O)C(c2ccc([N+](=O)[O-])s2)O1 (configuration not stated)	·	39.0*	17.0	23.8	9.9
Cc1cccc(C)c1N1C(=O)[C@@H]2C(c3ccccc3Cl)=NO[C@@H]2C1=O	2.5	3.1	-4.1	4.7	10.9
O=C(CSc1nnc(NC(=O)C2CC2)s1)Nc1ccccc1C(F)(F)F	0.1	14.0	-0.4	-1.7	0.6
CCOC(=O)c1cc(C)sc1NC(=O)CN1CCN(C(=O)C2CCCO2)CC1 (configuration not stated)	27.3*	-3.9	-0.8	-4.3	2.5
CC1(OC(=O)c2ccc(Cl)nc2)C(=O)C=C2C=C(C3CC3)OC=C2C1=O (configuration not stated)	43.9*	·	·	-7.4	·
Cc1ccc(S(=O)(=O)Nc2cccc(C(=O)NCCCN3CCOCC3)c2)cc1F	2.2	-0.8	4.7	8.1	3.7
O=C(CS(=O)(=O)c1cn(Cc2ccc(Cl)cc2)c2ccccc12)N1CCCCC1	0.0	-2.5	-7.9	14.3	28.2*
CCc1ccc(C2CC(c3ccc(Cl)cc3)n3nc(N)nc3N2)cc1 (configuration not stated)	-3.2	4.8	5.2	12.7	36.2*
O=C(CCCOc1ccccc1)N1CCN(S(=O)(=O)c2ccc(Cl)cc2)CC1	7.0	2.9	8.8	23.3	29.5*
COC(=O)CCCC1=CC2=CC(=O)C(C)(OC(=O)c3cccs3)C(=O)C2=CN1c1ccccc1 (configuration not stated)	11.1	3.2	5.2	19.9	5.7
COc1ccc(C(=O)N2CCCCC2)cc1S(=O)(=O)Nc1ccccc1	33.4*	1.7	9.3	-20.1	0.9
O=C(COC(=O)/C=C/c1cccc(Cl)c1)Nc1ccccc1-c1ccccc1	0.6	·	·	12.9	·
COC(=O)CCC(=O)OC1(C)C(=O)C=C2C=C(C3CC3)N(Cc3ccc(OC)cc3)C=C2C1=O (configuration not stated)	8.9	-0.1	-4.5	35.4	9.9
SMILES	pPAFAH inh	PAFAH2 FP inh	PAFAH1B3 FP inh	Apaf-1 inh	PAFAH1B2 FP inh
CC1(COS(N)(=O)=O)CCCCC1	2.4	11.2	12.3	0.7	34.6*
CCOC(=O)[C@H]1[C@H]2COc3cc(OC)ccc3[C@@H]2N2C(=O)CN(Cc3ccc(OC)cc3)C(=O)[C@@]12C	-6.4	5.2	3.7	12.3	5.6
Cc1c(NC(=O)C(C)OC(=O)c2ccc([N+](=O)[O-])s2)c(=O)n(-c2ccccc2)n1C (configuration not stated)	29.8*	13.5	33.0*	24.2	21.7
O=C(c1ccccc1)[C@@H]1[C@@H](C(=O)c2ccc(F)cc2)[C@@]2(C(=O)Nc3ccccc32)[C@H]2c3ccccc3C=CN12	-4.8	-6.0	1.3	63.7*	5.5
COc1ccccc1CNC(=O)N1CCN(S(=O)(=O)c2ccccc2)CC1	2.4	-1.8	8.8	0.1	7.7
O=C(NCc1ccccc1)C(c1ccc(F)cc1)N(C(=O)c1csnn1)C1CC1 (configuration not stated)	1.5	11.9	1.9	1.5	0.0
COc1ccc(CCN(C)Cc2c(O)ccc3cc(Br)ccc23)cc1OC	10.9	-1.8	9.3	0.5	36.1*
CCc1noc(C)c1C(=O)Nc1cc(S(=O)(=O)N2CCOCC2)ccc1N1CCN(CC)CC1	0.5	0.2	3.5	-2.9	5.8
